According to ChEMBL document CHEMBL3576763, “Synthesis and Biological Activities of 5-Thio-α-GalCers” (2015):
Calls of active or inactive are those of the source. The rule behind the calls is not given here.

How the values were obtained:
[1] = test system: Mus musculus; assay: Immunostimulatory activity in B6 mouse assessed as induction of IL-4 production in serum at 100 ug/kg, ip measured up to 12 hrs by ELISA; format: functional, organism-based
In short: (§1)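 Glycolipid given intraperitoneally to B6 mice at 100 μg/kg. Serum IFN-γ and IL-4 measured at several time points after injection. Two mice per group, each mouse's serum assayed individually at each time.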

[2] = test system: Mus musculus; assay: Immunostimulatory activity in B6 mouse assessed as induction of IFN-gamma production in serum at 100 ug/kg, ip after 24 hrs by ELISA; format: functional; in short: as §1
[3] = test system: Mus musculus; assay: Immunostimulatory activity in B6 mouse assessed as induction of IL-4 production in serum at 100 ug/kg, ip measured after 12 hrs by ELISA; format: functional, organism-based; in short: as §1
[4] = test system: iNKT; assay: Immunostimulatory activity in B6 mouse iNKT cells assessed as induction of IFN-gamma production at 1000 ng/ml incubated for 16 hrs followed by brefeldin A addition measured after 2 hrs by flow cytometric analysis (reference value: 0.6%); format: functional
In short: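 Mouse splenocytes stimulated with glycolipid in vitro; IFN-γ measured in cells gated as CD3+DX5+CD1d tetramer+ NKT cells. Control cells held in complete 1640 medium only; PMA plus ionomycin used as positive control.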

[5] = test system: Mus musculus; assay: Immunostimulatory activity in B6 mouse assessed as induction of IFN-gamma production in serum at 100 ug/kg, ip by ELISA; format: functional, organism-based; in short: as §1
[6] = test system: Mus musculus; assay: Immunostimulatory activity in B6 mouse assessed as induction of IL-4 production in serum at 100 ug/kg, ip measured at 3 hrs by ELISA; format: functional, organism-based; in short: as §1
[7] = test system: Mus musculus; assay: Immunostimulatory activity in B6 mouse assessed as induction of IFN-gamma production in serum at 100 ug/kg, ip measured at 6 to 24 hrs by ELISA; format: functional; in short: as §1
[8] = test system: iNKT; assay: Immunostimulatory activity in B6 mouse iNKT cells assessed as induction of IFN-gamma production incubated for 16 hrs followed by brefeldin A addition measured after 2 hrs by flow cytometric analysis in presence of ionomycin (reference value: 0.6%); format: functional

SMILES | Activity [1] | Activity [2] [pg/mL] | Activity [3] | Activity [4] [%] | Activity [5] | Activity [6] | Activity [7] [pg/mL] | Activity [8] [%]
CCCCCCCCCCCCCCCCCCCCCCCCCC(=O)N[C@@H](CO[C@H]1S[C@H](CO)[C@H](O)[C@H](O)[C@H]1O)[C@H](O)[C@H](O)CCCCCCCCCCCCCC | Active | 1722 | inactive | 8.5 |  |  |  | 
CCCCCCCCCCCCCC[C@@H](O)[C@@H](O)[C@H](CO[C@H]1S[C@H](CO)[C@H](O)[C@H](O)[C@H]1O)NC(=O)CCCCCCCCCCCCC | inactive |  | inactive | 6 | Active |  |  | 
CCCCCCCCCCCCCCCCCCCCCCCCCC(=O)N[C@@H](CO[C@H]1O[C@H](CO)[C@H](O)[C@H](O)[C@H]1O)[C@H](O)[C@H](O)CCCCCCCCCCCCCC [RGI-7000] |  |  |  | 4.1 |  | Active | 2127 | 
CCCCCCCCCCCCCC(=O)O[C@@H]1[C@@H](C)[C@@]2(O)[C@@H](C=C(CO)C[C@]3(O)C(=O)C(C)=C[C@@H]23)[C@@H]2C(C)(C)[C@]12OC(C)=O [PHORBOL MYRISTATE ACETATE] |  |  |  |  |  |  |  | 8.5
CCCCCCCCCCCCCC[C@@H](O)[C@@H](O)[C@H](CO[C@H]1S[C@H](CO)[C@H](O)[C@H](O)[C@H]1O)NC(=O)CCCCCCC |  |  | inactive | 1.4 | inactive |  |  | 
